In publication PMC9292928 (British Journal of Pharmacology, 2021):
“Also recorded” adds a separate entry of the source. Read-outs that look alike come from different tables or passages of the source.

Columns and labels:
[1] = test system: hyperthermia‐induced seizures in Scn1a +/− mice; details: cited from earlier work
[2] = test system: hyperthermia‐induced seizures in Scn1a +/− mice; assay: Hyperthermia-induced seizures in Scn1a+/− mice; format: in vivo, mouse; details: for Effective (anticonvulsant) dose against hyperthermia-induced seizures: i.p.
Procedure, shortened: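 Male and female Scn1a+/− F1 mice (congenic 129S6 heterozygotes × C57BL/6J), P14–16, got a single i.p. dose of vehicle or test compound, n = 12–18. Pretreatment time was set per compound from time-to-peak data (15–120 min), with matched vehicle controls. A rectal probe went in 15 min before, followed by 5-min acclimation. Core temperature was raised 0.5°C every 2 min until the first clonic convulsion with loss of posture, or to 42.5°C held 3 min. Thresholds were compared by log-rank Mantel–Cox.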

[3] = Solubility of dosing preparations; format: physicochemical; details: for State of dosing preparation: ethanol:Tween 80:saline (1:1:18), 10 ml·kg−1, CBGV 100, CBDV 60, CBG 30 mg·kg−1; for Aqueous solubility: reason for not testing 100 mg·kg−1
[4] = test system: spontaneous GTCS and survival of Scn1a +/− mice; assay: Spontaneous seizures; format: in vivo, mouse
Procedure, shortened: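 Male and female Scn1a+/− mice were primed with one hyperthermia-induced seizure at P18. They were cooled on a pad to a 37°C core temperature at the onset of clonic convulsion. Test compound was then given subchronically in chow. Spontaneous GTCS were counted blind from continuous video over 60 h, and dosing continued to P30 for survival. Seizure-free proportion was analysed by Fisher's exact test; frequency by one-way ANOVA with Dunnett's test.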

[5] = test system: 6‐Hz threshold test, Swiss male mice; assay: 6-Hz threshold test; format: in vivo, mouse; details: n = 12; for CC50 vs vehicle, 6-Hz threshold test: 45 min pretreatment
[6] = Plasma concentrations in experimental Scn1a+/− mice; format: in vivo, mouse
Procedure, shortened: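 Acute cohorts (n = 5–10) were anaesthetised with isoflurane directly after the hyperthermia protocol, and whole blood was taken by cardiac puncture. Plasma was stored at −80°C. Subchronic cohorts received drug orally in chow, with plasma collected on P31 within 30 min of lights on. Clobazam pretreatment was 30 min and test compound pretreatment 45 min before the hyperthermia time point.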

[7] = test system: 168 GPCRs and 74 orphan GPCRs; assay: Eurofins DiscoverX PathHunter β-arrestin GPCR screen; format: cell-based; details: 3 μM
[8] = molecular target: cannabinoid CB1 receptor (Homo sapiens, UniProt P21554); assay: Eurofins DiscoverX PathHunter β-arrestin GPCR screen, CB1; format: cell-based; details: 3 μM
[9] = molecular target: cannabinoid CB2 receptor (Homo sapiens, UniProt P34972); assay: Eurofins DiscoverX PathHunter β-arrestin GPCR screen, CB2; format: cell-based; details: 3 μM
[10] = molecular target: T1, GPR55 (Homo sapiens, UniProt Q9Y2T6); assay: Eurofins DiscoverX PathHunter β-arrestin GPCR screen, GPR55; format: cell-based; details: 3 μM
[11] = molecular target: T1, GPR55; assay: GPR55 ERK phosphorylation assay in HEK293 cells; format: cell-based; details: for EC80 concentration for GPR55 activation (pERK): agonist alone
[12] = molecular target: human TRPV1 (Homo sapiens, UniProt Q8NER1); assay: TRPV1 intracellular calcium assay; format: cell-based
[13] = molecular target: T2, concatenated human γ2–β2–α1–β2–α1 GABA receptor (Homo sapiens, UniProt P14867+P18507+P47870); assay: Two-electrode voltage clamp, GABA-evoked currents in Xenopus oocytes; format: cell-based
Procedure, shortened: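 Two-electrode voltage clamp used Xenopus oocytes expressing concatenated human γ2–β2–α1–β2–α1 receptors. GABA (15 μM) was applied three times with 7–12 min washout, and currents were normalised to the mean of the last two applications. Preincubation was 60 s. Per cent modulation came from a published equation, and the Hill equation fit gave Imax and EC50, n = 5.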

[14] = molecular target: T2, concatenated human γ2–β2–α1–β2–α1 GABA receptor; assay: GABAA receptor desensitization assay in Xenopus oocytes; format: cell-based; details: 10 μM CBGA, 180-s preincubation, 1 mM GABA; 103 ± 3% without preincubation
[15] = ref Anderson, Low, et al., 2019; cited from earlier work
[16] = test system: MES‐induced seizures; details: ref Hawkins et al., 2017; Luszczki et al., 2003; Miller et al., 1986; cited from earlier work
[17] = test system: Scn1a +/− mice; details: ref Hawkins et al., 2017; Luszczki et al., 2003; Miller et al., 1986; cited from earlier work
[18] = test system: MES threshold test, Swiss male mice; assay: Maximal electroshock; format: in vivo, mouse; details: 300 mg·kg−1, 15 min prior, n = 12
Procedure, shortened: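 Swiss male mice, n = 12; the positive control was given 15 min before shock. Corneal electroshocks were 60 Hz, 0.4 s, 0.5-ms rectangular pulses, starting at 50 mA. A blinded observer scored GTCS with full hindlimb extension (hindlimbs at 180° to torso).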

[19] = test system: pentylenetetrazole (PTZ)‐induced seizures; details: ref Hill et al., 2010; cited from earlier work
[20] = Scn1a+/− mice, ref Anderson et al., 2021
[21] = 30 mg·kg−1 single i.p., Scn1a+/− mice P14–16
[22] = 100 mg·kg−1 single i.p., Scn1a+/− mice P14–16
[23] = over all doses tested, single i.p., Scn1a+/− mice P14–16
[24] = acute i.p., CBGA 30 mg·kg−1 + clobazam 1 mg·kg−1

T1 sequence (Q9Y2T6 whole entry): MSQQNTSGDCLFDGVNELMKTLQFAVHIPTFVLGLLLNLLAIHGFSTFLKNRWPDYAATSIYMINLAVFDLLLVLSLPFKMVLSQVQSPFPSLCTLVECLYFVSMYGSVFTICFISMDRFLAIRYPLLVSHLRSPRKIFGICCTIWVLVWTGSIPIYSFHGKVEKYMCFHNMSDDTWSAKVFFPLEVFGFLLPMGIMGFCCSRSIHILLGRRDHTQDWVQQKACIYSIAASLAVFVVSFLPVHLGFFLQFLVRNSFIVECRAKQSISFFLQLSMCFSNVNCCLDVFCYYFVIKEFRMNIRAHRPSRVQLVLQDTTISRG
Sequence of human TRPV1 (Q8NER1 whole entry): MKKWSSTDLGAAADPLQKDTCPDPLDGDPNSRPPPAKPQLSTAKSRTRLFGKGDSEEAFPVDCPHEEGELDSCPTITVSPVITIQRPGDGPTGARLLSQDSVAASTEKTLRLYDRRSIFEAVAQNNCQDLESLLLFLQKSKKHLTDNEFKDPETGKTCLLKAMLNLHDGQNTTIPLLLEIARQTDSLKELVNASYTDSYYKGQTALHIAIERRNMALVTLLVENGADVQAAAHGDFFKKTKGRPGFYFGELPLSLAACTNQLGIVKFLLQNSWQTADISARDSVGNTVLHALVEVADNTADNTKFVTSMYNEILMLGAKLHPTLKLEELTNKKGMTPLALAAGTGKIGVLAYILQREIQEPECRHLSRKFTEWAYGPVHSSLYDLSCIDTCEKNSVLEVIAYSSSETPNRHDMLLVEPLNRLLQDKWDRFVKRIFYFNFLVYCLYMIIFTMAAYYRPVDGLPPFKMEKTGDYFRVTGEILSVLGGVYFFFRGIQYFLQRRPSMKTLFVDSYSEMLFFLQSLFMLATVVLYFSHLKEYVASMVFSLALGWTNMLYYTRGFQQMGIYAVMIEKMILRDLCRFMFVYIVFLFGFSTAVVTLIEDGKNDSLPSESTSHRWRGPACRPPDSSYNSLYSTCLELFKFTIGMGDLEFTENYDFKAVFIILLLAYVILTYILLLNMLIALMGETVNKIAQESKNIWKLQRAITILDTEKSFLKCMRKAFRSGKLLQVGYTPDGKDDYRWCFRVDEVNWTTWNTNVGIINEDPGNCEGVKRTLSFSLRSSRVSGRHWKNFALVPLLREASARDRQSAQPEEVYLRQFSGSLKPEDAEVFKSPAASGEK
T2 sequence (P14867 28-456): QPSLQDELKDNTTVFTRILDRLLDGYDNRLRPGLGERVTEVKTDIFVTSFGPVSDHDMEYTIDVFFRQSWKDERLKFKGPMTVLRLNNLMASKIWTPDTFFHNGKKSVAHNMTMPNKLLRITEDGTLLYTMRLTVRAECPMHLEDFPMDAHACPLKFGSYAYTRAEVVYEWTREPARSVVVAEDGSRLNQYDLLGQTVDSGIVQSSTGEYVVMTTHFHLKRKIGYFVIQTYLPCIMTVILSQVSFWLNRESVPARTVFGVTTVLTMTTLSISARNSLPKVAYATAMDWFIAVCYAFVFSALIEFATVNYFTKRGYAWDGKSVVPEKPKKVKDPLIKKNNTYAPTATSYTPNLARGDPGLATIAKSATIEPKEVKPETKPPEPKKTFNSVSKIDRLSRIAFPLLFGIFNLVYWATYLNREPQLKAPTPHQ
T2 sequence (P47870 26-512): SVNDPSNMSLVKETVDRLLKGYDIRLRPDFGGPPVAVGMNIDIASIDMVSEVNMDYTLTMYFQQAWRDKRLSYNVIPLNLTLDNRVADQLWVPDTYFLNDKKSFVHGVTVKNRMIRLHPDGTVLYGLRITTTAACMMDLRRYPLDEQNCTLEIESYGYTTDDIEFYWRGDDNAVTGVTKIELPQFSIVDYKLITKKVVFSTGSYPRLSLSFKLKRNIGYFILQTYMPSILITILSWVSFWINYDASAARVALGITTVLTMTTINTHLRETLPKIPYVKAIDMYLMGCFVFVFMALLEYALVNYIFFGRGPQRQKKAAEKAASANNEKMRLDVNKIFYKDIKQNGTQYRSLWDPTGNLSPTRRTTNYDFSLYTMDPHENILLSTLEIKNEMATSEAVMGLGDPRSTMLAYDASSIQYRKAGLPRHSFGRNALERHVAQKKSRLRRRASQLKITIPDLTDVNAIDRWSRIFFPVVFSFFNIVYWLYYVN
T2 sequence (P18507 40-475): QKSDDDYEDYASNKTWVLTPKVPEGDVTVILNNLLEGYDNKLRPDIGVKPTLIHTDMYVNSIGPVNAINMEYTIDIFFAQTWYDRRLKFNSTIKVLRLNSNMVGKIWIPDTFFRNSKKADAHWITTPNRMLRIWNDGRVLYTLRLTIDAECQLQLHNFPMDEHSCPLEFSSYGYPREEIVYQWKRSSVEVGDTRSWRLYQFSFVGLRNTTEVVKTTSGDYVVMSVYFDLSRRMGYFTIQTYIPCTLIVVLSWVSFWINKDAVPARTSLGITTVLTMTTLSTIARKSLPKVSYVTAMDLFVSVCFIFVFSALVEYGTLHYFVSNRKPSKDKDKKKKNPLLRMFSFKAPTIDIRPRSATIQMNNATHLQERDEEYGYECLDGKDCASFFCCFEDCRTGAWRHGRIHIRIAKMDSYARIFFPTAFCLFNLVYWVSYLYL
Sequence of cannabinoid CB1 receptor (P21554 whole entry): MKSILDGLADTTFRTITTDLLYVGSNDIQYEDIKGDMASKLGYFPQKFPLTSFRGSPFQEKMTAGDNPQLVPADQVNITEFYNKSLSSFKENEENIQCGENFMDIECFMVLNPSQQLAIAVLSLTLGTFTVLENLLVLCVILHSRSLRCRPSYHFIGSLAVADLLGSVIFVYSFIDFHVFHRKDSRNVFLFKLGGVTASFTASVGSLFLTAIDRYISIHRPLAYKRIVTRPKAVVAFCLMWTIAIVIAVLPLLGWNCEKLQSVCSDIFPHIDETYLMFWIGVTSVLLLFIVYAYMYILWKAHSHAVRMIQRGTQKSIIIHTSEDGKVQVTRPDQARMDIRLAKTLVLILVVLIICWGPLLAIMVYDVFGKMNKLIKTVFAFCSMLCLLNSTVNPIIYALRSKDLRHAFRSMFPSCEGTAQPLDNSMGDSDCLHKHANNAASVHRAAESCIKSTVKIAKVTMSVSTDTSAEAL
Sequence of cannabinoid CB2 receptor (P34972 whole entry): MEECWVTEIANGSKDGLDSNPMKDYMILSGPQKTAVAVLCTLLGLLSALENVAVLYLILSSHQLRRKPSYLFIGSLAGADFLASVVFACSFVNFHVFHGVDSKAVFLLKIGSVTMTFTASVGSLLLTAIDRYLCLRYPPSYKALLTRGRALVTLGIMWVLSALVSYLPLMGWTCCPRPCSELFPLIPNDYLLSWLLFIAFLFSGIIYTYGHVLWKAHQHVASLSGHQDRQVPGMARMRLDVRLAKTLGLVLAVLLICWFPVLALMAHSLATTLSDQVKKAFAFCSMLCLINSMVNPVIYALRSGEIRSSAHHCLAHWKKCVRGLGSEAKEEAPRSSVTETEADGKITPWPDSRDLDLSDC

Compound: CCCCCc1cc2c(c(O)c1C(=O)O)C=CC(C)(CCC=C(C)C)O2 (stereo not drawn) [CBCA, cannabichromenic acid]
- Effect against hyperthermia-induced seizures [1, 20]: anticonvulsant effects

Compound: CCCc1cc2c(c(O)c1C(=O)O)C=CC(C)(CCC=C(C)C)O2 (stereo not drawn) [CBCVA, cannabichromevarinic acid]
- Effect against hyperthermia-induced seizures [1, 20]: anticonvulsant effects

Compound: C=C(C)[C@@H]1CCC(C)=C[C@H]1c1c(O)cc(CCCCC)cc1O [CBD, cannabidiol]
- Effect against hyperthermia-induced seizures ([1]; 100 mg·kg−1, ref Anderson, Absalom, et al., 2019, Anderson et al., 2020, Kaplan et al., 2017): anticonvulsant

Compound: C=C(C)[C@@H]1CCC(C)=C[C@H]1c1c(O)cc(CCC)cc1O [CBDV, cannabidivarin]
- Temperature threshold for GTCS induced by hyperthermia vs vehicle [2, 21]: increase in GTCS temperature threshold
- State of dosing preparation [3]: near solubility limits
- Aqueous solubility [3]: poor aqueous solubility

Compound: C=C(C)[C@@H]1CCC(C)=C[C@H]1c1c(O)cc(CCC)c(C(=O)O)c1O [CBDVA, cannabidivarinic acid]
- Temperature threshold for GTCS induced by hyperthermia vs vehicle [2, 22]: significantly elevated
- Effective (anticonvulsant) dose against hyperthermia-induced seizures ([2]; Scn1a+/− mice): 100 mg/kg

Compound: CCCCCc1cc(O)c(C/C=C(\C)CCC=C(C)C)c(O)c1 [CBG, cannabigerol]
- Mice seizure free (protected from GTCS) ([2]; 0.3 mg·kg−1 i.p., n = 12–18 per group): four
- Temperature threshold for GTCS induced by hyperthermia vs vehicle [2, 23]: Neither cannabigerol (CBG) nor cannabigerivarin (CBGV) affected thresholds
- State of dosing preparation [3]: near solubility limits
- Aqueous solubility [3]: poor aqueous solubility

Compound: CCCCCc1cc(O)c(C/C=C(\C)CCC=C(C)C)c(O)c1C(=O)O [CBGA, cannabigerolic acid]
- Temperature threshold for GTCS induced by hyperthermia vs vehicle [2, 21]: anticonvulsant; also recorded: significantly elevated
- Temperature threshold for GTCS induced by hyperthermia vs vehicle [2, 22]: anticonvulsant
- Effective (anticonvulsant) dose against hyperthermia-induced seizures ([2]; Scn1a+/− mice): 30 mg/kg
- Temperature threshold for GTCS induced by hyperthermia vs vehicle [2, 23]: dose‐dependently increased
- Spontaneous GTCS frequency ([4]; 2500 mg·kg−1 chow, oral subchronic, 60-h recording): significantly increased
- Survival to P30 relative to controls ([4]; 1400 and 2500 mg·kg−1 chow, oral): did not differ
- Proportion of mice experiencing GTCS during observation period ([4]; 1400 and 2500 mg·kg−1 chow, oral subchronic, 60-h recording): Neither dose of CBGA affected
- CC50 vs vehicle, 6-Hz threshold test ([5]; 10 mg·kg−1 i.p.): significantly lower
- CC50 vs vehicle, 6-Hz threshold test ([5]; 30 mg·kg−1 i.p.): significantly lower
- CC50 vs vehicle, 6-Hz threshold test ([5]; 100 mg·kg−1 i.p.): did not differ from vehicle
- Plasma concentration of CBGA on cotreatment with clobazam [6, 24]: significantly increased
- Plasma CBGA concentrations on cotreatment with clobazam ([6]; subchronic, chow): no effect
- Agonist or antagonist activity at 242 GPCRs [7]: No agonist or antagonist activity
- Effect at cannabinoid CB1 receptor [8]: did not affect
- Effect at cannabinoid CB2 receptor [9]: did not affect
- Agonist activity at GPR55 [10]: not an agonist
- IC50 ([11]; IC50, inhibition of GPR55 activation, rounded value of the discussion): ~5 µM
- IC50 ([11]; IC50, inhibition of LPI-mediated GPR55 activity (pERK), LPI 4 μM (EC80)): 5.7 µM
- IC50 ([11]; IC50, inhibition of ML-186-mediated GPR55 activity (pERK), ML-186 0.45 μM (EC80)): 4.8 µM
- Mode of antagonism at GPR55 ([11]; ML-186 concentration–response curves with varying CBGA): non‐competitive antagonist
- IC50 [12]: 22 µM
- Non-specific calcium influx ([12]; 30 and 100 μM CBGA, wildtype and TRPV1-expressing cells): non‐specific increase in intracellular calcium
- Agonist activity at TRPV1 ([12]; calcium influx): did not display agonist activity
- Modulation of GABA-evoked currents at high concentration ([13]; 30 μM CBGA, GABA 15 μM): substantially reduced
- EC50 ([13]; EC50, positive modulation of GABA-evoked currents, GABA 15 μM): 0.91 µM
- Emax ([13]; read-out: Maximum modulation of GABA-evoked peak currents (E max)): 271 ± 40%
- Peak GABA current after preincubation (percentage of GABA response) [14]: 31 ± 11%
- Brain penetration [15]: 2%
- Brain–plasma ratio [15]: 0.02

Compound: CCCc1cc(O)c(C/C=C(\C)CCC=C(C)C)c(O)c1 [CBGV, cannabigerivarin]
- Temperature threshold for GTCS induced by hyperthermia vs vehicle [2, 23]: Neither cannabigerol (CBG) nor cannabigerivarin (CBGV) affected thresholds
- State of dosing preparation [3]: suspension

Compound: CCCc1cc(O)c(C/C=C(\C)CCC=C(C)C)c(O)c1C(=O)O [CBGVA, cannabigerovarinic acid]
- Temperature threshold for GTCS induced by hyperthermia vs vehicle [2, 22]: significantly elevated
- Effective (anticonvulsant) dose against hyperthermia-induced seizures ([2]; Scn1a+/− mice): 100 mg/kg

Compound: Nc1nnc(-c2cccc(Cl)c2Cl)c(N)n1 [Lamotrigine]
- Effect against MES-induced seizures [16]: anticonvulsant
- Effect on seizures in Scn1a+/− mice [17]: proconvulsant

Compound: COc1ccc(S(=O)(=O)N2CCOCC2)cc1NC(=O)c1cc2c(s1)CCCC2 [ML‐186, reference compound]
- EC80 concentration for GPR55 activation (pERK) [11]: 0.45 μM

Compound: O=C1CC(=O)N(c2ccccc2)c2cc(Cl)ccc2N1 [N‐desmethylclobazam]
- Plasma concentrations of N-desmethylclobazam on CBGA co-administration [6, 24]: reduced
- Plasma concentrations of N-desmethylclobazam when clobazam combined with CBGA ([6]; subchronic, chow): significantly lower

Compound: CN1C(=O)CC(=O)N(c2ccccc2)c2cc(Cl)ccc21 [clobazam, reference compound]
- Temperature threshold for GTCS induced by hyperthermia vs vehicle ([2]; 1 mg·kg−1 single i.p., Scn1a+/− mice): significantly elevated
- Spontaneous GTCS frequency ([4]; 80 mg clobazam·kg−1 chow, oral, 60-h recording): significantly reducing
- Survival to P30 ([4]; clobazam 80 mg·kg−1 chow alone or plus CBGA 1400 mg·kg−1 chow): neither treatment had any effect
- Proportion of mice displaying GTCS ([4]; clobazam 80 mg·kg−1 chow alone or plus CBGA 1400 mg·kg−1 chow, controls 63%): 35%
- Plasma clobazam concentrations on CBGA co-administration [6, 24]: did not affect

Compound: CCCC(CCC)C(=O)O [valproic acid, reference compound]
- Protection against seizure activity, MES threshold test [18]: 100%
- Protection against seizure activity, 6-Hz threshold test ([5]; 300 mg·kg−1, 15 min prior): 100%

Compound: CCCc1cc(O)c2c(c1)OC(C)(C)[C@@H]1CCC(C)=C[C@@H]21 [Δ^9‐THCV, tetrahydrocannabivarin]
- Temperature threshold for GTCS induced by hyperthermia vs vehicle ([2]; 3 mg·kg−1 single i.p., Scn1a+/− mice P14–16): proconvulsant
- Effect against PTZ-induced seizures [19]: anticonvulsant effects

Compound: lysophosphatidylinositol [LPI, reference compound]
- EC80 concentration for GPR55 activation (pERK) [11]: 4 μM
